Source: ChEMBL document CHEMBL4130443, “Targeting breast cancer stem cells by novel HDAC3-selective inhibitors” (Eur J Med Chem, 2017)
Active and inactive are the calls of the source. No cut-off for these calls is given here.

Assays:
[1] = system: MDA-MB-231; assay: Growth inhibition of human MDA-MB-231 cells incubated for 48 to 72 hrs by crystal violet staining based assay; type: functional, cell-based
Method in brief: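 Cells plated at 5000/well and left overnight, then treated in 5% FBS for 24, 48 and 72 h. Washed with PBS, stained 20 min with 0.5% crystal violet in 20% methanol, stain solubilized in 2% SDS, absorbance read at 550. Growth inhibition calculated as (1-Nt/Nc) x 100 against vehicle wells. N = 6.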

[2] = biological target: Histone deacetylase 2 (Homo sapiens, UniProt Q92769); assay: Inhibition of human HDAC2 using p53 (379 to 382 residues) derived fluorogenic peptide RHKKAc
Histone deacetylase 2, sequence (Q92769 whole entry, the tested form may be a part): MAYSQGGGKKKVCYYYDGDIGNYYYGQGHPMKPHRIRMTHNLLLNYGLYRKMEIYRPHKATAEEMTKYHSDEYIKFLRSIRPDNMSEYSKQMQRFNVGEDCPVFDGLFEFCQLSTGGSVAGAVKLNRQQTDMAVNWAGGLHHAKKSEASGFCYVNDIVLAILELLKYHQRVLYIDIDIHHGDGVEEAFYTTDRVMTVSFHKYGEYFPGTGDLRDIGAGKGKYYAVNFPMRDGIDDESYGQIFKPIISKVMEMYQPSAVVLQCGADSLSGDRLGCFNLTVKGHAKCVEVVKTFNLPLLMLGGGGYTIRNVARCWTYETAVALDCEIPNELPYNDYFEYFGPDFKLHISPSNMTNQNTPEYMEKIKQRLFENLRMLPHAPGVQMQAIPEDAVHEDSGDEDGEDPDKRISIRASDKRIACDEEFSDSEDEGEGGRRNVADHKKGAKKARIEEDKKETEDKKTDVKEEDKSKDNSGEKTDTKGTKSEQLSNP

[3] = system: MDA-MB-231; assay: Inhibition of tumorogenicity of human MDA-MB-231 cells xenografted in NOD/SCID mouse injected with cells pretreated with 5 uM compound for 48 hrs assessed as reduction in tumor incidence at 100 mg/kg, po dosed via gavage once daily starting on day 2 post injection and continuing through day 12; type: functional, organism-based
Method in brief: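 Cells pretreated 48 h with 5 µM compound or DMSO, trypsinized and injected at 50,000 cells/0.1 ml in 50% Matrigel into the left 4th inguinal mammary fat pad of female NOD/SCID mice (N = 10 per group). Dosed 100 mg/kg by oral gavage once daily in 0.5% methylcellulose/0.1% Tween 80 in water. Caliper volume = (width² x length) x 0.52. Incidence by log-rank test, volume at day 27 by t-test.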

[4] = biological target: Histone deacetylase 3/Nuclear receptor corepressor 2 (HDAC3/NCoR2) (Homo sapiens) (UniProt O15379+Q9Y618); assay: Inhibition of human HDAC3/NCOR2 at 1 uM using p53 (379 to 382 residues) derived fluorogenic peptide RHKKAc; type: protein-complex assay
Method in brief: (§1)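 Isoform profiling run by a commercial vendor with compounds at 1 µM. Values are percent inhibition, each the average of two determinations.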

[5] = biological target: T1, Histone deacetylase 8 (Homo sapiens) (UniProt Q9BY41); assay: Inhibition of human HDAC8 at 1 uM using p53 (379 to 382 residues) derived fluorogenic peptide RHKAcKAc; method in brief: as §1
T1 sequence (whole entry): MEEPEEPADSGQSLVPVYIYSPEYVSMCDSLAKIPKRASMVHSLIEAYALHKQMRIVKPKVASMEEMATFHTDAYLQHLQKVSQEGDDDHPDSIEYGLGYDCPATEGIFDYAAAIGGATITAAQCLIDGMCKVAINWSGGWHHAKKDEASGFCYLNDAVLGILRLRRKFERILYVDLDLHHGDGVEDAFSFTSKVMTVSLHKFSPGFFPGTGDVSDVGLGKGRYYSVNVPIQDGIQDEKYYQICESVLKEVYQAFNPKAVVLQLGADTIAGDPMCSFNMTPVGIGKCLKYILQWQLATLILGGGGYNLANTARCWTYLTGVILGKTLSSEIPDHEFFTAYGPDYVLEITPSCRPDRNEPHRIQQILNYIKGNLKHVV

[6] = system: MDA-MB-231; assay: Inhibition of colony formation of human MDA-MB-231 cells incubated for 48 hrs by crystal violet staining based assay; settings: MDA-MB-231, 48 h
[7] = biological target: Histone deacetylase 3 (Homo sapiens) (UniProt O15379); assay: Inhibition of HDAC3 in human MDA-MB-231 cells assessed as increase in histone H3 acetylation at 0.5 to 5 uM by immunoblotting; type: cell-based
Histone deacetylase 3 (Homo sapiens), sequence (O15379 whole entry): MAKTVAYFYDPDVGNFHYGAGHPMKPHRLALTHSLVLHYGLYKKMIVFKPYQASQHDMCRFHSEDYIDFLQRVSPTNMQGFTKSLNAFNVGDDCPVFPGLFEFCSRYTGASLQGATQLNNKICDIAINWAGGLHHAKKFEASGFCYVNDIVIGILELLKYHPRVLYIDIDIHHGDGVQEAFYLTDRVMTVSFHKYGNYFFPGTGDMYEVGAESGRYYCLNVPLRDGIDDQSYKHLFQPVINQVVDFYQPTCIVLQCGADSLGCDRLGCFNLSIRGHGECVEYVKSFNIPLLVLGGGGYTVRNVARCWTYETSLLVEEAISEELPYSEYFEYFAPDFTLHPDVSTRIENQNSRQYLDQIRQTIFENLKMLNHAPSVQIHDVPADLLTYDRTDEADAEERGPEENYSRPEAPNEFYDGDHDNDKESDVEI
Method in brief: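 Monolayer cells treated in 5% FBS at graded concentrations. Lysed in SDS/EDTA/Tris pH 8.1 buffer, equal protein immunoblotted with primary antibodies 1:1000 overnight at 4°C. Detected by ECL for phospho-Akt, β-catenin and histone H3 pan/H3K9 acetylation.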

[8] = biological target: Histone deacetylase 3/Nuclear receptor corepressor 2 (HDAC3/NCoR2) (Homo sapiens, UniProt O15379); assay: Inhibition of human HDAC3/NCOR2 using p53 (379 to 382 residues) derived fluorogenic peptide RHKKAc; type: protein-complex assay
Histone deacetylase 3/Nuclear receptor corepressor 2 (HDAC3/NCoR2), sequence (O15379 whole entry, the tested form may be a part): as the sequence (O15379 whole entry) above
Histone deacetylase 3/Nuclear receptor corepressor 2 (HDAC3/NCoR2), sequence (Q9Y618 whole entry, further chain, the tested form may be a part): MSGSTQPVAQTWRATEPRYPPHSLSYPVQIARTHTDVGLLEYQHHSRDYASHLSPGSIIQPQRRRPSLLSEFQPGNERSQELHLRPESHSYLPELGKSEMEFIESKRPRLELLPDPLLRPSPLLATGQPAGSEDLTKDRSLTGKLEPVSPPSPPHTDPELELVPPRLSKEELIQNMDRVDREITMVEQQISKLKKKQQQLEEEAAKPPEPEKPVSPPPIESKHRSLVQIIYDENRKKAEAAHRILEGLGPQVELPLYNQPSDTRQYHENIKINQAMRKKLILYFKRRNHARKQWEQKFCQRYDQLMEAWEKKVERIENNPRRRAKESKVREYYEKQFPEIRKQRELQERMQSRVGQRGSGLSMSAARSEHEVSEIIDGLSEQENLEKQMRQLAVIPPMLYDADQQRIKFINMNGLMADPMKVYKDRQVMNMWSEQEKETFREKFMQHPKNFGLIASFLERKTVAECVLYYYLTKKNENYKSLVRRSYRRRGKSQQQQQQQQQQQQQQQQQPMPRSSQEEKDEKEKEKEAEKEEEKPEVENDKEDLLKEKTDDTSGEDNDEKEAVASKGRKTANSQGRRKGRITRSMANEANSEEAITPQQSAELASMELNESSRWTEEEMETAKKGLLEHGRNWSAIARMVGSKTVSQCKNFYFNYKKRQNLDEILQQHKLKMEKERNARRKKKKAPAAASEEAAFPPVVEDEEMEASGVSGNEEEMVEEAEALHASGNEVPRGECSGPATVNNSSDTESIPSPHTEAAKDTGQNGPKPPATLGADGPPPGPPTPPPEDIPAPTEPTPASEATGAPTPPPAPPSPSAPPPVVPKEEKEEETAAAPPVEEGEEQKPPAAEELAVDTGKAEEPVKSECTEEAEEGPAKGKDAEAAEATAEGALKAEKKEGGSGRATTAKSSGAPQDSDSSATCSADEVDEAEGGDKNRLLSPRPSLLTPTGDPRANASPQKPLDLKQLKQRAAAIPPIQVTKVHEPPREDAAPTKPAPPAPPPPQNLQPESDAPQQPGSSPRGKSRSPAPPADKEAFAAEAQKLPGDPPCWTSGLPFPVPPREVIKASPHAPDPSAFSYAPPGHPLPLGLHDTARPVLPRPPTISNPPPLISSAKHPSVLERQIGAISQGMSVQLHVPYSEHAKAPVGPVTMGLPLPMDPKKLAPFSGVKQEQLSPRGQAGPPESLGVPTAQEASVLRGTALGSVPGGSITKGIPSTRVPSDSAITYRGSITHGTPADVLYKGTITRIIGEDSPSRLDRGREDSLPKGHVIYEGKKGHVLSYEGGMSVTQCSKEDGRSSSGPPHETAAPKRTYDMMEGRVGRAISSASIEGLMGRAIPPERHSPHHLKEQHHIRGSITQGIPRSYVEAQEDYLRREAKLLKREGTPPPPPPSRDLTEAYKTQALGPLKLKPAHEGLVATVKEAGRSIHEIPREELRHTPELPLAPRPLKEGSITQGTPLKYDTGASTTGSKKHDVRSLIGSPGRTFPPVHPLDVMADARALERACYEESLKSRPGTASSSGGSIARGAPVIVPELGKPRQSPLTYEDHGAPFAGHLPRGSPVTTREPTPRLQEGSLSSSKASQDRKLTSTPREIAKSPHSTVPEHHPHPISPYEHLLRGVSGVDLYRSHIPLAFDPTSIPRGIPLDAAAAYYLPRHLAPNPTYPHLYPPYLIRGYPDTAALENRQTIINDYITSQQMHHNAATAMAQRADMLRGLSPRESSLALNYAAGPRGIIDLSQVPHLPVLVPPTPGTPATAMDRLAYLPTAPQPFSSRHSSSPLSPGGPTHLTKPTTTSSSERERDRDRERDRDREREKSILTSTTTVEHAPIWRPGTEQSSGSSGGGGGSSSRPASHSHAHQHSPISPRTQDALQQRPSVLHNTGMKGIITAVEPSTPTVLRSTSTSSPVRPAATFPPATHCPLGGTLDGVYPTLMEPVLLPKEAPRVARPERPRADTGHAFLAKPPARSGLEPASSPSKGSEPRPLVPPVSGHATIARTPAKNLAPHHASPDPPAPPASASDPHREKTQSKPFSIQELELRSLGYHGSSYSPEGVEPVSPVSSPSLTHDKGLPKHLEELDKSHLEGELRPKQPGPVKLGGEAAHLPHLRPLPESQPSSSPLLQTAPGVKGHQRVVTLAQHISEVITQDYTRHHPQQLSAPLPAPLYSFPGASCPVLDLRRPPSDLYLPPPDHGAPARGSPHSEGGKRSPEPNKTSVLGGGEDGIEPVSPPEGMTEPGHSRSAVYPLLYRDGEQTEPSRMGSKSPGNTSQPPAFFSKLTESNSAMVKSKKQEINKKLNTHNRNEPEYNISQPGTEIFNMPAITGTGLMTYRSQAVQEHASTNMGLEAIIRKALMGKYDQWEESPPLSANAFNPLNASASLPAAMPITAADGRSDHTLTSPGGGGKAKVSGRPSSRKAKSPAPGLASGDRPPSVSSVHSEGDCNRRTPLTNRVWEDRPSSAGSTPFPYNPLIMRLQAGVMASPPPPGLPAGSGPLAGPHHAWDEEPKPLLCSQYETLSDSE

[9] = biological target: Histone deacetylase 1 (Homo sapiens, UniProt Q13547); assay: Inhibition of human HDAC1 using p53 (379 to 382 residues) derived fluorogenic peptide RHKKAc
Histone deacetylase 1, sequence (Q13547 whole entry, the tested form may be a part): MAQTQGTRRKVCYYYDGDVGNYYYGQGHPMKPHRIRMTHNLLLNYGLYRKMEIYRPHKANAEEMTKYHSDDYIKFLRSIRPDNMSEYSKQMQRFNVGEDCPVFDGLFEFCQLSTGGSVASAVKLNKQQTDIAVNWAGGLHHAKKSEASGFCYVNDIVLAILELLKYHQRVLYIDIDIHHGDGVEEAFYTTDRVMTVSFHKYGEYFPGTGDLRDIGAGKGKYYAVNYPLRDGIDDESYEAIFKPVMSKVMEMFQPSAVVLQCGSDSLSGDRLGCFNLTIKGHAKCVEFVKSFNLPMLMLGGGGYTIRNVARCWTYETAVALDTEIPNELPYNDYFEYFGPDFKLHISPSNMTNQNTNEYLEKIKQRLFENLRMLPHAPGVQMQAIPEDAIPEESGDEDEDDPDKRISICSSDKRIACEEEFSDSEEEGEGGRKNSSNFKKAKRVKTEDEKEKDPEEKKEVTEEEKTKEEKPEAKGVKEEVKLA

IC50 [1]: ≥ 10000 nM
IC50 [2]: > 10000 nM
inhibition [4]: 87%
inhibition [5]: 0%
IC50 [6]: 500 to 1000 nM
inhibition [7]: Dose-dependent effect
IC50 [8]: 350 nM
IC50 [9]: > 10000 nM
Structure (SMILES): CC(C)(C(=O)Nc1ccc(C(=O)Nc2ccc(F)cc2N)cc1)c1ccccc1
inhibition [3]: Active
